STAT3 act – STAT3 signaling activation. U3A cells, IL-6 STAT3-luciferase reporter, luminescence; 100% = signal with IL-6 EC80 alone. activation (% of control), % at 5.6 µM. 190,000 tested, 0.91% active;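 active = activation above the screen-wide mean of compound activation plus 3 SD, cut at about 130% in these data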;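 also: 0% = background luminescence of wells with medium and substrate only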
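Material: STAT3-luciferase reporter U3A cells. Controls: IL-6-treated wells, 100% activation. Read-out: % activation versus median of IL-6-stimulated wells. Probe or stimulus: IL-6 stimulus at 33 ng/mL final. Timing: compound 1 h, then IL-6 6 h at 37 °C. Signal: reporter luminescence signal.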
STAT1 inh – inhibitors of IFN-gamma induced STAT1 signaling. inhibition, % at 5.5 µM. NIH 3T3 STAT1-luciferase reporter, luminescence. 200,000 tested, 0.35% active;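 active = inhibition above a set limit, the mean inhibition across all tested compounds plus 3 SD, cut at about 34% in these data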;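 also: 0% = IFN-gamma with DMSO and 100% = IFN-gamma with 300 µM nifuroxazide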
STAT1 act – STAT1 signaling activation | NIH 3T3 STAT1-luciferase reporter, IFN-gamma, luminescence; 100% = IFN-gamma alone, no compound | activation (% of control), % at 5.5 µM | 200,000 tested, 2.6% active | AID 932;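 active = activation above the screen-wide mean activation plus 3 SD, cut at about 130% in these data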;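 also: raw ratio to IFN-gamma control signal so 100% means no change and 0% no light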
APP 5'UTR act – APP 5'UTR luciferase reporter activation; 190,000 tested, 1% active; activation, % at 2 µM; SH-SY5Y APP 5'UTR luciferase reporter, luminescence; zero percent = DMSO vehicle wells;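 active = activation above a set limit, based on mean plus 3 SD of controls, cut at about 140% in these data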
NF-kB expr up – compounds increasing NF-kB expression in human neuronal cells | NF-kB reporter expression; active compounds read high | fold change at 12.5 µM | 190,000 tested, 1.6% active | AID 1239; in the data active = fold change above about 3.3
Pf gametocyte – kills late stage P. falciparum gametocytes. P. falciparum stage V gametocytes, ATP luminescence, 24 h. inhibition, % at 10.9 µM. 150,000 tested, 0.065% active;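 active = inhibition above the mean plus 3 SD of compounds within the control limits, set per campaign, cut at about 38% in these data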;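 also: 0% = DMSO wells and 100% = medium only without gametocytes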
STAT1 activ conf – confirmation of STAT1 signaling activators | AID 1262 | 1,200 tested, 97% active | activation (% of control), % at 5.7 µM | NIH 3T3 STAT1-luciferase reporter, IFN-gamma potentiation, luminescence; 100% = IFN-gamma EC80 alone, no compound | shares compounds with STAT1 act;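 active = activation above a set limit carried over from the earlier primary STAT1 screen, cut at about 140% in these data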;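 also: simple ratio to median IFN-gamma plus DMSO wells so 0% means no light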
NFkB act – counter-screen for STAT1 activators: NF-kappaB activation; 1,200 tested, 43% active; HEK293T NF-kB luciferase reporter, TNF-alpha stimulated, luminescence; 100% = TNF-alpha with vehicle only; shares compounds with STAT1 act; activation (% of control), % at 5.7 µM; AID 1306;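 active = activation above the mean of solvent-only control wells plus 3 SD, set per campaign, cut at about 130% in these data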;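 also: TNF-alpha given at a submaximal dose yielding about 80% of full reporter signal; values are well signal over median control so 100% means no change and 0% no light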
STAT3 act STAT1c – human STAT3 activation in STAT1 activator counter-screen; U3A cells STAT3-luciferase reporter, IL-6, luminescence; cells lack STAT1; 100 = IL-6 alone, no compound effect; activation (% of control), % at 5.7 µM; shares compounds with STAT1 act; AID 1316; 1,200 tested, 46% active;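 active = activation above the solvent-only control well mean plus 3 SD, set per plate batch, cut at about 110% in these data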;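 also: 0% = no luminescence and 100% = median IL-6 plus DMSO wells; higher means more STAT3 reporter activation so hits are non-selective activators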
The depositor's hits bear a star; . = no result shown. Compounds with a hit are over-represented: about 3.9% of the library has one in this group of screens.

SMILES | STAT3 act | STAT1 inh | STAT1 act | APP 5'UTR act | NF-kB expr up | Pf gametocyte | STAT1 activ conf | NFkB act | STAT3 act STAT1c
O=C(N/N=C/c1c[nH]c2ccc(Br)cc12)c1ccccn1 | 95 | -7 | 105 | 18 | 1.2 | . | . | . | .
COc1ccc(-c2noc(-c3ccco3)n2)cc1OC | 108 | -57 | 152* | 124 | 5.7* | . | 202* | 137* | 119*
CC(=O)c1cccc(Nc2nc(-c3ccccc3)cs2)c1 | 106 | -74 | 168* | 170* | 4.8* | 18 | 230* | 152* | 112*
c1ccc2nc3c(nc2c1)[nH]c1ccccc13 | 116 | -66 | 160* | 257* | 5.9* | 2 | 202* | 132 | 126*
COc1ccc(-c2noc(Cc3cccs3)n2)cc1 | 95 | -69 | 162* | 96 | 3.9* | . | 181* | 138* | 104
CNC(=O)c1c(Cl)cnn1-c1ccc(C)cc1 | 102 | -70 | 161* | 109 | 2.3 | 0 | 164* | 138* | 114*
Cc1c(C(=O)Nc2cccc([N+](=O)[O-])c2)csc1-c1ccccc1 | 116 | -72 | 165* | 194* | 3.8* | 6 | 238* | 128 | 139*
COc1ccccc1NC(=S)N/N=C/c1ccc(O)cc1 | 71 | -67 | 159* | 124 | 4* | -35 | 209* | 131 | 94
COCCN1C(=O)/C(=C/c2ccc(N3CCCC3)cc2C)SC1=S | 112 | -1 | 99 | 15 | 1.4 | 1 | . | . | .
O=C(Nc1ccc(C(F)(F)F)cc1[N+](=O)[O-])O[C@H]1[C@H](Cc2ccccc2)NS(=O)(=O)[C@H]2C[C@@H]3C=C[C@]12O3 | . | . | . | . | . | 16 | . | . | .
Cc1nc(NC(=O)CN2CC(C)OC(C)C2)sc1C(=O)N(C)C (stereo not given) | . | . | . | . | . | -19 | . | . | .
CCOC(=O)CNC(=O)CSc1ncnc2c1nnn2-c1ccc(F)cc1 | 96 | 4 | 97 | -5 | 1.7 | . | . | . | .
CNC(=O)c1sc2nc(-c3ccc(OC)cc3)cn2c1C | 106 | -71 | 164* | 146* | 4.8* | . | 188* | 135* | 105
COc1ccc(NC2=Nc3cccc4cccc2c34)cc1OC | 79 | -6 | 106 | -11 | 1.1 | . | . | . | .
COc1ccc(C)c2sc(NNC(=O)COc3ccccc3)nc12 | 99 | -2 | 101 | 4 | 1.1 | . | . | . | .
O=C(c1ccccc1)N1CCSC1=S | 101 | -3 | 103 | -2 | 1 | 10 | . | . | .
COc1ccc(S(=O)(=O)NCC2CCCN(C(=O)CSC)C2)cc1 (stereo not given) | . | . | . | . | . | -12 | . | . | .
CN(C)C=Nc1ccc2nn(-c3ccccc3)nc2c1 | 86 | -71 | 165* | 79 | 5.6* | . | 186* | 134* | 109
Cc1ccc(NC(=O)CN(C)C(=O)c2n[nH]c(=O)c3ccccc23)cc1 | 105 | 0 | 100 | 14 | 1.3 | -14 | . | . | .
COc1ccc2c(c1OC)C(=O)OC2Nc1nc(-c2ccc(-c3ccccc3)cc2)cs1 (stereo not given) | 104 | -91 | 181* | 179* | 11* | 5 | 232* | 135* | 98
COc1ccc(CNc2cccnc2)c(OC)c1OC | . | . | . | . | . | 16 | . | . | .
O=[N+]([O-])c1ccc2nc(-c3ccc(Cl)cc3)[nH]c2c1 | 109 | -55 | 155* | 156* | 1.1 | 14 | 206* | 133 | 102
Nc1n[nH]c2cccc(Cl)c12 | . | . | . | . | . | 3 | . | . | .
COc1ccc(C(=O)CSc2nnc3n2CCCN3C(=O)Nc2ccccc2)cc1 | . | . | . | . | . | -10 | . | . | .
CCOc1ccccc1CN1CCN(CC2=Cc3cc(OC)ccc3OC2)CC1CCO (stereo not given) | . | . | . | . | . | -18 | . | . | .
SMILES | STAT3 act | STAT1 inh | STAT1 act | APP 5'UTR act | NF-kB expr up | Pf gametocyte | STAT1 activ conf | NFkB act | STAT3 act STAT1c
Cn1ccs/c1=N\C(=O)Nc1cccc(Cl)c1 | 95 | -65 | 156* | 115 | 3.7* | . | 184* | 134* | 105
Cc1nc2ccc(NC(=O)Cc3ccc(Br)cc3)cc2s1 | . | . | . | . | . | 1 | . | . | .
O=c1[nH]c2cc3c(cc2cc1CN(CCc1ccccc1)C(=S)NCCCN1CCOCC1)OCCO3 | . | . | . | . | . | -3 | . | . | .
CC(CCc1ccccc1)NC(=O)C1CCC1 (stereo not given) | . | . | . | . | . | 11 | . | . | .
CC(C)CC1(C)NC(=O)N(CC(=O)Nc2ccc3c(c2)CCC3)C1=O (stereo not given) | 119 | -11 | 108 | -13 | 1 | -4 | . | . | .
Nc1c(Cl)ncnc1N/N=C/c1ccc2ccccc2n1 | 110 | -70 | 162* | -66 | 0.41 | -5 | 161* | 125 | 138*
Cc1ccc(C(=O)Nc2nc3ccccc3s2)s1 | 70 | -63 | 157* | 157* | 4.2* | . | 264* | 108 | 99
Cc1cccc(/C(N)=N/OC(=O)N2CCOCC2)c1 | 101 | -18 | 116 | 19 | 1.6 | . | . | . | .
O=C(Nc1ccccc1)OC1CC2CC1C1CCCC21 (stereo not given) | 109 | -71 | 162* | 121 | 2.9 | -8 | 175* | 134* | 111*
CCN1C(=S)SC(=O)C1=C1C=C(C)N(Cc2ccco2)C(C)=C1 | 114 | -104 | 198* | 122 | 3 | . | 278* | 151* | 127*
Cc1nc2cc3nc(C)sc3cc2s1 | 98 | -23 | 120 | 44 | 1.8 | -4 | . | . | .
COc1ccc2nc(C(C)O)[nH]c2c1 (stereo not given) | 99 | 0 | 100 | -4 | 1.3 | 0 | . | . | .
Cc1cccc(Nc2nc3c(s2)CCCC3)c1 | 107 | -72 | 164* | 120 | 6.6* | 9 | 208* | 146* | 105
N/C(=N\O)C1COc2ccccc2O1 (stereo not given) | 94 | -1 | 101 | -10 | 1.2 | -1 | . | . | .
COc1ccc(Cn2c(C3CC3)nc3ccc(NC(C)=O)cc3c2=O)cc1 | 118 | -75 | 169* | 142* | 4.3* | 4 | 213* | 143* | 134*
Cc1ccc(-c2ccc(CCC(=O)O)n2C(C)C)cc1 | 97 | -57 | 151* | 6 | 0.84 | . | 106 | 113 | 101
Cc1ccc(/C=N/Nc2nc3ccccc3s2)o1 | 100 | -54 | 154* | 167* | 6.4* | -46 | 264* | 107 | 129*
O=C(Nc1cc(C(F)(F)F)ccc1N1CCCCC1)c1ccco1 | 103 | -5 | 103 | -11 | 1.3 | 14 | . | . | .

Screens from PubChem.
